Measured values from different studies.
Lines come from different studies, so protocols differ.
Target: Dual specificity tyrosine-phosphorylation-regulated kinase 1B (DYRK1B, Homo sapiens, UniProt Q9Y463)
Method: competition with immobilised ligand

| Structure (SMILES) | test | conditions | remaining binding [%] |
| --- | --- | --- | --- |
| c1cncc(-c2cccc(Nc3nccc(NC4CCCCC4)n3)c2)c1 | binding | 10 µM | 38 |
| Nc1c(C(=O)NCc2ccc(C(=O)NCCCC3CCCCC3)cc2)cnn1-c1ccccc1 | cell-free assay | 0.1 µM | 100 |
| COc1cnc(Nc2cccc(S(N)(=O)=O)c2)nc1N1CCN(c2ccccc2)CC1 | binding | 1 µM | 100 |
| O=C(N[C@H]1CCCCC/C=C\C2C[C@@]2(C(=O)O)NC(=O)[C@@H]2C[C@@H](Oc3ccncc3)CN2C1=O)OC1CCCC1 (stereo partly drawn) | cell-free assay | 1 µM | 46 |
| O=C(c1ccc(Nc2ncc(Cl)c(-c3cc4ccccc4s3)n2)cc1)N1CCC(N2CCCC2)CC1 | binding | 1 µM | 18 |
| CC(C)(C)c1ccc(-c2nc(CBr)nn2-c2cccc(O)c2)cc1 | cell-free assay | 10 µM | 78 |
| CCN1CCN(Cc2ccc(C(=O)Nc3ccc(C)c(Oc4ccc5c(c4)CC(=O)N5)c3)cc2C(F)(F)F)CC1 | binding | 1 µM | 95 |
| CN(CCCC(F)(F)F)c1nccc(-c2cnn3ncccc23)n1 | binding | 1 µM | 39 |
| O=C(NCCCN1CCOCC1)c1ccc(Nc2nccc(-c3cc4ccccc4s3)n2)cc1 | binding | 1 µM | 92 |
| O=C(Nc1c[nH]nc1C(=O)NC1CCNCC1)c1cc(F)cc(F)c1 | binding | 1 µM | 100 |
| CNCc1ccccc1-c1csc([C@H](C)Nc2nc(C)nc3cc(OC)c(OC)cc23)c1 | cell-free assay | 1 µM | 55 |
| Cc1cnc(Nc2ccc(C(=O)N3CCC(N4CCCC4)CC3)cc2)nc1-c1cc2ccccc2s1 | binding | 1 µM | 43 |
| CNC(=O)[C@@H]1CC[C@@H](n2c(-c3ccc4cnccc4c3)nc3ccc(C(=O)NCc4cccc(C(N)=O)c4)cc32)C1 | binding | 1 µM | 45 |
| COc1ccc2c(c1)O[C@H](c1ccc(OC)c(OC)c1)C[C@@H]2NC(=O)C1(c2ccc3c(c2)OC(F)(F)O3)CC1 | cell-free assay | 1 µM | 91 |
| N#Cc1ccccc1CSc1nnc2c(n1)[nH]c1ccccc12 | binding | 10 µM | 74 |
